Laboratory results from ChEMBL document CHEMBL1123724, “A novel synthesis of colchicide and analogues from thiocolchicine and congeners: reevaluation of colchicide as a potential antitumor agent” (1987).

How the values were obtained:
[1] = target: Tubulin beta chain (Bos taurus) (UniProt Q6B856); settings: at 25 µM
Mus musculus [2] = experiment: In vivo antitumor activity against P388 mouse leukemia expressed as T/C (median survival time of treated animals / median survival time of untreated controls x 100) at a dose of 12.5 mg/kg; type: functional
Method in brief: (§1)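 P388 leukemia implanted ip in mice, with ip dosing on a QD1 × 9 schedule. Read-out is T/C = median survival of treated animals / median survival of untreated controls × 100. Activity requires duplicate tests giving T/C ≥120%.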

Mus musculus [3] = experiment: In vivo antitumor activity against P388 mouse leukemia and minimum affective dose (MED) which produced a T/C greater than the threshold value of 125 was reported.; type: functional; settings: read-out: MED
Method in brief: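 P388 leukemia cells implanted intraperitoneally in mice. Drug given ip once daily for 9 days (QD1 × 9). T/C = median survival time of treated animals / median survival time of untreated controls × 100. Minimum effective dose is the lowest dose (mg/kg) giving T/C above the threshold of 125. Reported dose levels are those with the highest T/C.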

Mus musculus [4] = experiment: In vivo antitumor activity against P388 mouse leukemia expressed as T/C (median survival time of treated animals / median survival time of untreated controls x 100) at a dose of 0.32 mg/kg; type: functional
Method in brief: as §1

Mus musculus [5] = experiment: In vivo antitumor activity against P388 mouse leukemia expressed as T/C (median survival time of treated animals / median survival time of untreated controls x 100) at a dose of 0.94 mg/kg; type: functional
Method in brief: as §1

Mus musculus [6] = experiment: In vivo antitumor activity against P388 mouse leukemia expressed as T/C (median survival time of treated animals / median survival time of untreated controls x 100) at a dose of 3.12 mg/kg; type: functional
Method in brief: as §1

Mus musculus [7] = experiment: In vivo antitumor activity against P388 mouse leukemia expressed as T/C (median survival time of treated animals / median survival time of untreated controls x 100) at a dose of 0.5 mg/kg; type: functional
Method in brief: as §1

Mus musculus [8] = experiment: In vivo antitumor activity against P388 mouse leukemia expressed as T/C (median survival time of treated animals / median survival time of untreated controls x 100) at a dose of 0.18 mg/kg; type: functional
Method in brief: as §1

Chain of Tubulin beta chain (Bos taurus) (Q6B856 whole entry): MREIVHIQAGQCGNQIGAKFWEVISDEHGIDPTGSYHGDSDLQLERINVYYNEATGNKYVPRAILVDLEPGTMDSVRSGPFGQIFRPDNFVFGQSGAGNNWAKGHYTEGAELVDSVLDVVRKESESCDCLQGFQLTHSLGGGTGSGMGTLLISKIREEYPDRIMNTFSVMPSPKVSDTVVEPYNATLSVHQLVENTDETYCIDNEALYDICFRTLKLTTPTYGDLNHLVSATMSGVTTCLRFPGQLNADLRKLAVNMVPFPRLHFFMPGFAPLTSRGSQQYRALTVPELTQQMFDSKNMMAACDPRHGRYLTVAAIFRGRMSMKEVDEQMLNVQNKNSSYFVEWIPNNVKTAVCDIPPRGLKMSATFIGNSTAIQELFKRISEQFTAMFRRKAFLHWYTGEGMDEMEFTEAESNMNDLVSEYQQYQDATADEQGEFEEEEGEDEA

| Tubulin binding [1] [%] | SMILES | minimal effective dose (Mus musculus [3]) [mg/kg] | other results |
| --- | --- | --- | --- |
| 0 | COc1c2c(cc3c1-c1cccc(=O)cc1[C@@H](NC(C)=O)CC3)OCO2 |  |  |
|  | COc1cc2c(c(OC)c1OC)-c1ccc(SCc3ccccc3)c(=O)cc1[C@@H](NC(C)=O)CC2 | 3.12 | T/C (Mus musculus [2]): 214 |
|  | CNc1ccc2c(cc1=O)[C@@H](NC(C)=O)CCc1cc(OC)c(OC)c(OC)c1-2 | 0.04 | T/C (Mus musculus [4]): 166 |
| 0 | COc1cc2c(c(OC(C)=O)c1OC)-c1cccc(=O)cc1[C@@H](NC(C)=O)CC2 |  |  |
|  | COc1c2c(cc3c1-c1ccc(OC)c(=O)cc1[C@@H](NC(C)=O)CC3)OCO2 | > 0.4 | T/C (Mus musculus [5]): 166 |
| 26 | COc1cc2c(c(OC)c1O)-c1cccc(=O)cc1[C@@H](NC(C)=O)CC2 |  |  |
|  | CCN(CC)c1ccc2c(cc1=O)[C@@H](NC(C)=O)CCc1cc(OC)c(OC)c(OC)c1-2 | 0.39 | T/C (Mus musculus [6]): 216 |
| 0 | COc1cc2c(c(O)c1OC)-c1cccc(=O)cc1[C@@H](NC(C)=O)CC2 |  |  |
|  | COc1cc2c(c(OC)c1OC)-c1ccc(OC)c(=O)cc1[C@@H](NC(C)=O)CC2 [COLCHICINE] | 0.06 | T/C (Mus musculus [7]): 245 |
|  | COc1cc2c(c(OC)c1OC)-c1ccc(SC)c(=O)cc1[C@@H](NC(C)=O)CC2 [THIOCOLCHICINE] | 0.05 | T/C (Mus musculus [8]): 193 |
